Compound activity from PubChem BioAssay.
NSD2 inh: blocks human histone methyltransferase NSD2; O96028; NSD2 peptide methylation, AlphaScreen, 120 min; inhibition, % at 12.5 µM; 310,000 tested, 0.54% active; in the data active means inhibition above about 50%
MBD2 DNA inh: blocks human MBD2 binding to methylated DNA; AID 686964; 370,000 tested, 0.31% active; TR-FRET, MBD2 binding to methylated oligonucleotide; inhibition, % at 4.4 µM; Q9UBB5; in the data active means inhibition above about 13%
Casp6 inh: caspase-6 (human) enzyme inhibition. P55212. 350,000 tested, 0.53% active. purified caspase-6, Z-VEID-R110 cleavage fluorescence. AID 686996. inhibition, % at 12.5 µM;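 active means mean inhibition across replicates at least about 35%, with every replicate also reaching that limit, limit read from the data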;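 further: 0% = median of neutral control wells and 100% = no fluorescence left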
UHRF1 binding: human UHRF1 methylated DNA binding inhibitors; Q96T88; UHRF1 binding to methylated oligo, TR-FRET; inhibition, % at 4.4 µM; 370,000 tested, 0.75% active; AID 687016; in the data active means inhibition above about 21%;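 further: UHRF1 SRA domain binding a hemimethylated CpG hairpin DNA probe; 0% = median of test compound wells and 100% = reference inhibitor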
TDP2 absorb: blocks human TDP2 phosphodiesterase activity. recombinant TDP2, T5PNP hydrolysis, p-nitrophenol absorbance 415 nm. inhibition, % at 12.8 µM. 370,000 tested, 0.34% active;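 active means inhibition above the mean of all tested compounds plus 3 SD, set per campaign, cut at about 25% in these data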;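 further: 0% = DMSO with enzyme and 100% = buffer with substrate but no TDP2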
Target sequence (O95551 whole entry, looked up): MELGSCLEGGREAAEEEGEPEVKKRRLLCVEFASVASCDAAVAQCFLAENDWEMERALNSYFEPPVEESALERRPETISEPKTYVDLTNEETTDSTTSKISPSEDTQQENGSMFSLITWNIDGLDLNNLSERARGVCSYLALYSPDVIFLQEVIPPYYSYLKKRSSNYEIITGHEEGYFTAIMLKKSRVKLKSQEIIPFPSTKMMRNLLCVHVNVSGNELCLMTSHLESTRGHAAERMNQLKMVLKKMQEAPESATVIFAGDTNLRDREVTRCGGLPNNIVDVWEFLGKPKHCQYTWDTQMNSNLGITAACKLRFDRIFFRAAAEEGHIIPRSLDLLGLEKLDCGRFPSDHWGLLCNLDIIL
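Evaluation: % inhibition relative to enzyme-containing and enzyme-free wells. Material: recombinant human TDP2. Benchmarks: enzyme-free and DMSO wells. Timing: enzyme reaction with compound for 2 h at 37 °C. Compound dosing: 12.8 µM only. Measured by: p-Nitrophenol epi absorbance. Reagent: T5PNP substrate at 5 mM, a TopII-DNA adduct mimic. Replication: single well per compound.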
LEDGF integ inh: blocks HIV-1 LEDGF/p75-dependent DNA integration. TR-FRET IN-LEDGF/p75 DNA integration, Eu/Cy5. inhibition, % at 3.7 µM. 370,000 tested, 0.64% active. AID 743269;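 active means inhibition above the screen-wide mean plus 3 SD, cut at about 13% in these data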;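 further: signal is the Cy5 over europium emission ratio at 671 and 618 nm; 0% = plate median of compound wells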
An asterisk follows results filed as active; . = no result given; ! = a repeat was not active. Shown are actives, neighbours in structure and some others; about 1.8% of the full set was active somewhere.

SMILES	NSD2 inh	MBD2 DNA inh	Casp6 inh	UHRF1 binding	TDP2 absorb	LEDGF integ inh
C[C@H]1CN([C@@H](C)CO)C(=O)CCCn2cc(nn2)CO[C@@H]1CN(C)C(=O)CCC(F)(F)F	.	-4	45*!	-1	7	3
O=C1C(=Cc2cn(-c3ccccc3)nc2-c2ccc(OCc3ccccc3)cc2)SC(=S)N1CCS(=O)(=O)O	.	7	75*	0	-2	1
Cc1cc(C)n(-c2ccc3nnc(C)n3n2)n1	-2	7	-1	24*	5	-3
COc1cccc2c1C(=O)c1c(O)c3c(c(O)c1C2=O)CC(O)(C(C)=O)CC3OC1CC(O)C(O)C(C)O1 (centres undefined)	.	78*	-56	81*	8	-3
CCCNC(=O)N1CC2(CCN(C(=O)Nc3cccc(F)c3)CC2)c2c(n(C)c3cc(OC)ccc23)[C@@H]1CO	.	.	-1	.	.	.
COc1c(Cl)cc(C(=O)NN)cc1Cl	-3	5	1	-2	-8	1
CC1=CC(=O)N(c2cccc3c(N4C(=O)C=C(C)C4=O)cccc23)C1=O	.	15*	1	23*	-1	7
O=C(CSc1nc2ccccc2c(=O)[nH]1)Nc1ccc(N2CCOCC2)cc1	0	-2	58*	3	-2	-1
COCCNC(=S)Nc1ccc(S(=O)(=O)Nc2ncccn2)cc1	.	5	1	4	-4	-2
N#Cc1ccc(C(=O)OCC(=O)N2CCN(C(=O)c3ccco3)CC2)cc1	1	4	0	3	-3	-3
C/C(=N\Nc1ccc(Cl)c(C(=O)O)c1)c1ccc[nH]1	.	5	1	23*	-6	7
O=C(c1cccnc1)N1C[C@@H]2[C@H](c3ccccc31)[C@H](CO)N2C(=O)Nc1ccccc1	.	.	-1	.	.	.
COC(=O)c1ccc2nc(-c3ccco3)c(Cc3ccc(C)cc3)n2c1	.	10	1	23*	-2	1
C[C@H](NC(=O)C[C@H]1CC[C@@H](NC(=O)CN2CCOCC2)[C@H](CO)O1)c1ccccc1	.	.	3	.	.	.
CCC(=O)N1[C@@H]2c3cccc(=O)n3C[C@@H]2[C@@H](CO)[C@@H]1C(=O)NC1CCCCC1	.	.	1	.	.	.
Cc1ccc(N2C(=O)[C@@H]3[C@H](C2=O)[C@H]2C=C(C(=O)c4ccccc4)C=CN2[C@@H]3C(=O)c2ccc(Cl)cc2)cc1	0	-2	-1	0	0	3
CCOc1ccc(NC(=S)Nc2cccc3cnccc23)cc1	14	-4	.	-2	15	7
Cc1ccnc(N/N=C/c2ccco2)n1	-4	-3	.	-3	7	-1
COc1ccc(N(CC(=O)NCc2ccco2)S(=O)(=O)c2ccc(C)cc2)cc1OC	-4	-2	0	3	-5	7
CCCCCN(C(=O)CCC(=O)OC(C)C(=O)NC1CCCCC1)c1c(N)n(CCCC)c(=O)[nH]c1=O (centres undefined)	0	-6	43*	3	-15	0
CCOc1ccccc1N1CCN(C(=O)[C@@H]2CCCN2C2=NS(=O)(=O)c3ccccc32)CC1	-2	4	-6	40*	4	-5
CC(C)NC(=O)Nc1cccc2c1O[C@@H](CN(C)S(=O)(=O)c1ccc(F)cc1)[C@H](C)CN([C@H](C)CO)C2=O	.	.	1	.	.	.
CCOc1ccccc1NC(=O)CN(c1ccc(OC)cc1)S(=O)(=O)c1c(C)noc1C	-1	0	.	0	-6	-1
CCOC(=O)c1c(-c2ccccc2)csc1N1C(=O)Nc2ccccc2N1O	2	0	2	1	0	4
COc1ccc(N2C(=O)[C@@H]3[C@H](C2=O)[C@H]2c4ccccc4C=CN2[C@@H]3C(=O)Nc2ccccc2)cc1	-2	1	.	5	10	2
SMILES	NSD2 inh	MBD2 DNA inh	Casp6 inh	UHRF1 binding	TDP2 absorb	LEDGF integ inh
COc1ccc(C(=O)C=Cc2ccc(OCc3ccccc3)c(OC)c2)cc1OC	0	7	1	3	-7	-2
CCOC(=O)Cc1nnc(NC(=O)C(CC)Sc2nc(C)cc(=O)[nH]2)s1 (centres undefined)	.	4	43*	-3	5	-1
COc1ccc(C2=NOC(C(=O)Nc3c(C)n(C)n(-c4ccccc4)c3=O)C2)cc1 (centres undefined)	.	4	-1	5	-7	-5
CCNC(=S)Nc1ccc(C)c(Cl)c1	-2	1	-1	25*	1	0
C[C@H]1CCCCO[C@@H](CN(C)C(=O)c2ccccc2)[C@@H](C)CN([C@@H](C)CO)C(=O)c2cc(NS(=O)(=O)c3ccc(Cl)cc3)ccc2O1	.	.	2	.	.	.
O=C(C[C@@H]1C[C@H]2c3cc(NS(=O)(=O)c4ccc(F)cc4)ccc3O[C@H]2[C@H](CO)O1)NCc1ccc(Oc2ccccc2)cc1	.	.	1	.	.	.
NC(Cc1c[nH]c2ccccc12)C(=O)NCc1ccccc1 (centres undefined)	0	-2	-1	25*	-3	7
CC(C)NC(=O)C1(C)CCN1C(=O)c1ccc2c(c1)OCO2 (centres undefined)	0	-5	71*	-1	7	0
CCc1ccc(NC(=O)C(=O)NCC(O)c2ccccc2)cc1 (centres undefined)	-3	-4	2	52*	-21	-1
COc1ccc(-c2nc3c4ccccc4ccn3c2CC2CCCCC2)cc1OC	.	7	-4	23*	5	2
C[C@@H]1CN([C@H](C)CO)C(=O)c2cc(NC(=O)CCCN(C)C)ccc2O[C@@H](C)CCCCO[C@H]1CN(C)C(=O)Nc1cccc2ccccc12	.	.	0	.	.	.
COc1ccc2nc(C)cc(Nc3ccc(N4CCOCC4)cc3)c2c1	22	6	.	13	4	0
CC(=O)Nc1ccc(S(=O)(=O)N2CCSC2c2ccco2)cc1 (centres undefined)	3	12	-1	27*	-6	4
CCC(=O)N[C@H]1C=C[C@H](CC(=O)NCC2CC2)O[C@@H]1CO	.	.	-1	.	.	.
O=C1c2ccccc2-c2onc3ccc(N4CCCC4)c1c23	26	1	-14	23*	17	-4
CSc1ccc(NC(=O)Nc2ccc(C(=O)NCC(=O)O)cc2)cc1	26	3	52*	4	-2	-1
CCNc1nc(NCC)n2c(SCC(=O)Nc3ccc(C)c(C)c3)nnc2n1	-3	5	37*	3	-3	-3
COc1ccc(/C=N/OCC(=O)N=Nc2c(O)[nH]c3ccc(Br)cc23)cc1	-5	6	-3	21*	-3	0
Nc1nc(N)c2cc(Sc3ccc(Cl)cc3)ccc2n1	-3	0	-3	-1	-18	-3
Cc1cnc(C(=O)N2CCc3c([nH]c4ccccc34)C2c2ccc(F)cc2)cn1 (centres undefined)	1	4	1	21*	-7	0
Cc1ccc(SCC(=O)c2ccc(CC(=O)O)s2)cc1	16	-2	65*	14	-12	8
CC(C)c1ccc(S(=O)(=O)N2CCN(CC(=O)c3ccc(O)c(O)c3)CC2)cc1	96*	-5	57*	2	0	36*
